The target in experiment [1] is Prostaglandin G/H synthase 1 (Homo sapiens) (UniProt P23219). The experiment can be described thus: Inhibition of cyclooxygenase 1 upto 4 uM.
Experiment [2] concerns the target T1, Peroxisome proliferator-activated receptor gamma (Homo sapiens, UniProt P37231).
T1 sequence (P37231 whole entry): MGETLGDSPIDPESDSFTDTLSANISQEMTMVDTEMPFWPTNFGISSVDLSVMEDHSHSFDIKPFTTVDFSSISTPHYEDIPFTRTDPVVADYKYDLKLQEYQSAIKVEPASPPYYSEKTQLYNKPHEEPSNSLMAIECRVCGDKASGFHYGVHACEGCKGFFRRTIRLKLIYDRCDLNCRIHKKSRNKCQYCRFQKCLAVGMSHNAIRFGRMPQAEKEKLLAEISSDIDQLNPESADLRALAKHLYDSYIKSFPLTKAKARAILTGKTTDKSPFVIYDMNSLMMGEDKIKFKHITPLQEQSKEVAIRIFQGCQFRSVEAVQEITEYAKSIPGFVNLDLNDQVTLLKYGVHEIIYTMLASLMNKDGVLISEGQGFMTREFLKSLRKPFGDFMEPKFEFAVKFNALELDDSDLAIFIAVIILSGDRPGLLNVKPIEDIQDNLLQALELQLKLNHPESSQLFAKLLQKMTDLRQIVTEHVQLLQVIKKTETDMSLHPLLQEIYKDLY
The experiment can be described thus: (§1) Agonist activity at PPARgamma expressed in human HCA7 cells assessed as induction of peroxisome proliferator response element after 12 hrs by luciferase reporter assay. The format is functional, cell-based. A general note: In a reporter assay the amount or activity of a reporter protein is the signal.

Experiment [3] concerns the target T2, Peroxisome proliferator-activated receptor gamma (Homo sapiens) (UniProt P37231).
T2 sequence (whole entry): T1 sequence (P37231 whole entry)
Briefly: Displacement of [3H]troglitazone from human PPARgamma ligand binding domain expressed in Escherichia coli by scintillation proximity assay. The essentials: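 His-tagged human PPARγ-LBD from E. coli, biotinylated and bound to streptavidin SPA beads. Competition against 50 nM 3H-troglitazone with rising unlabeled compound. Buffer 50 mM HEPES pH 7, 50 mM KCl, 5 mM CHAPS, BSA, no dithiothreitol.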
In general terms: Displacement assays read how much labelled ligand stays bound in the presence of the test substance.

The target of experiment [4] is T2, Peroxisome proliferator-activated receptor gamma (Homo sapiens). The experiment can be described thus: Agonist activity at PPARgamma in human HCA7 cells expressing shRNA assessed as induction of peroxisome proliferator response element at 1 uM after 12 hrs by luciferase reporter assay. The experiment is classed as functional, cell-based. In short, it runs like this: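 HCA7 lines stably carrying control or PPARγ/α/δ shRNA (nucleofection, puromycin selection). Cells at 40% confluence co-transfected with 1.8 μg PPRE-luciferase and 0.2 μg pSVβgal using Lipofectamine 2000. After 6 h, growth medium for 16 h, then 12 h compound in serum-free medium. Luciferase normalized to β-galactosidase; means, SD, n = 6; Student's t test.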

In experiment [5] the target is T3, Peroxisome proliferator-activated receptor delta (Homo sapiens) (UniProt Q03181).
T3 sequence (whole entry): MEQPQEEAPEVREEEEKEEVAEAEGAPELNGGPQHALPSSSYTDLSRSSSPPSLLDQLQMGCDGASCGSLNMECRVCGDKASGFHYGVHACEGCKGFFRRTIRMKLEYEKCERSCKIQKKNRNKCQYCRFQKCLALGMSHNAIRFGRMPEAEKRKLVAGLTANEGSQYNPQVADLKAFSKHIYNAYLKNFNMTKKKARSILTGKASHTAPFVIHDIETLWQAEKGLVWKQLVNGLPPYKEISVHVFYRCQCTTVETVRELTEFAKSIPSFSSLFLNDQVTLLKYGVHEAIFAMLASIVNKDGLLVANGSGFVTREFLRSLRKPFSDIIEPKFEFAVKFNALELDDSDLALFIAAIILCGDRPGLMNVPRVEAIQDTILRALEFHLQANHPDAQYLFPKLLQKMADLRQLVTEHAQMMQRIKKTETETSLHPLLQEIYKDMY
The experiment can be described thus: Agonist activity at PPARdelta in human HCA7 cells assessed as induction of peroxisome proliferator response element at 1 uM after 12 hrs by luciferase reporter assay. The format is functional, cell-based. In short, it runs like this:
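HCA7 human colon cancer cells (which express PPARα, δ and γ) grown in DMEM with 10% FBS to 40% confluence. Transfected with 1.8 μg PPRE-luciferase plus 0.2 μg pSVβgal using Lipofectamine 2000. After 6 h, growth medium for 16 h, then compound in serum-free medium for 12 h. Luciferase normalized to β-galactosidase; n = 6.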

Experiment [6] concerns the target T2, Peroxisome proliferator-activated receptor gamma (Homo sapiens). Briefly: Agonist activity at PPARgamma in human HCA7 cells assessed as induction of aP2 expression after 24 hrs by Western blotting. The experiment is classed as functional, cell-based. In short, it runs like this: (§2)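 HCA7 cells (DMEM, 10% FBS) treated 0–1 μM for 24 h. Lysates made in Tween 20/protease-inhibitor buffer, sonicated and cleared at 10000g. Protein measured by BCA, 100 μg/lane run on 12.5% SDS-PAGE. Blotted to nitrocellulose, probed for L-FABP, aP2 and β-actin, HRP secondary with ECL detection.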
On the technique in general: A western blot detects proteins with antibodies after separation by electrophoresis.

The target is the same in experiment [7]. The experiment can be described thus: Stimulation of PPARgamma binding to P32-labeled peroxisome proliferator response element in human HCA7 cells nuclear extracts after 30 mins by electrophoretic mobility shift assay. The format is cell-based. In short, it runs like this:
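HCA7 cells treated with vehicle or 0.1–1 μM for 30 min, then nuclear extracts prepared. 5 μg nuclear protein preincubated 10 min at 25 °C in HEPES pH 7.9, glycerol, BSA, poly(dI·dC). 32P-labeled PPRE oligonucleotide added for 20 min at 25 °C. Specificity checked by 100-fold unlabeled or mutant competitor and PPARγ antibody supershift. Run on 4% native PAGE, read by autoradiography.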

In experiment [8] the target is T3, Peroxisome proliferator-activated receptor delta (Homo sapiens). Briefly: Agonist activity at PPARdelta in human HCA7 cells expressing shRNA assessed as induction of peroxisome proliferator response element at 1 uM after 12 hrs by luciferase reporter assay. The experiment is classed as functional, cell-based. In short, it runs like this:
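Stable HCA7 lines made by nucleofection with control shRNA or shRNAs to PPARγ, α or δ, then puromycin-selected; silencing checked by immunoblot. Cells transfected with 1.8 μg PPRE-luciferase plus 0.2 μg pSVβgal (Lipofectamine 2000). Medium change after 6 h, growth medium for 16 h, then 1 μM compound serum-free for 12 h. Luciferase normalized to β-galactosidase; n = 6.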

The target in experiment [9] is T2, Peroxisome proliferator-activated receptor gamma (Homo sapiens). Briefly: Agonist activity at PPARgamma in human HCA7 cells assessed as induction of L-FABP expression after 24 hrs by Western blotting in presence of GW-9662. The experiment is classed as functional, cell-based. The essentials: (§3)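 HCA7 cells given vehicle, the agonist, the antagonist alone, or both together for 24 h. Lysate protein 100 μg/lane on 12.5% SDS-PAGE, transferred to nitrocellulose. Immunoblot probed for L-FABP, aP2 and β-actin with ECL detection.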

Experiment [10] shares this target. The experiment can be described thus: Agonist activity at PPARgamma in human HCA7 cells assessed as induction of aP2 expression after 24 hrs by Western blotting in presence of GW-9662. The experiment is classed as functional, cell-based. In short, it runs like this:
as §3

For experiment [11] the target is unchanged. The experiment is described as §1. The format is functional, cell-based.
For experiment [12] the target is unchanged. The experiment can be described thus: Agonist activity at PPARgamma in human HCA7 cells assessed as induction of L-FABP expression after 24 hrs by Western blotting. The format is functional, cell-based. The essentials: as §2
For another experiment, the system named is 3T3-L1. Briefly: Induction of triglyceride accumulation in mouse 3T3L1 cells at 1 uM after 48 hrs. The experiment is classed as functional, cell-based. The essentials:
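Mouse 3T3-L1 cells in DMEM with 10% calf serum, grown to 60% confluence. Differentiation started with 0.1% IBMX plus 1.0% dexamethasone for 48 h. Then 2 days in growth medium with 10 μg/mL human insulin plus compound, then fresh growth medium for 48 h. Lipid droplets stained with Oil Red O and imaged at 200×.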

Calls of active or inactive are those of the source. The rule behind the calls is not given here.

As usually defined, the EC50 is the concentration that produces a half-maximal response.

Sequence of Prostaglandin G/H synthase 1 (Homo sapiens) (P23219 whole entry): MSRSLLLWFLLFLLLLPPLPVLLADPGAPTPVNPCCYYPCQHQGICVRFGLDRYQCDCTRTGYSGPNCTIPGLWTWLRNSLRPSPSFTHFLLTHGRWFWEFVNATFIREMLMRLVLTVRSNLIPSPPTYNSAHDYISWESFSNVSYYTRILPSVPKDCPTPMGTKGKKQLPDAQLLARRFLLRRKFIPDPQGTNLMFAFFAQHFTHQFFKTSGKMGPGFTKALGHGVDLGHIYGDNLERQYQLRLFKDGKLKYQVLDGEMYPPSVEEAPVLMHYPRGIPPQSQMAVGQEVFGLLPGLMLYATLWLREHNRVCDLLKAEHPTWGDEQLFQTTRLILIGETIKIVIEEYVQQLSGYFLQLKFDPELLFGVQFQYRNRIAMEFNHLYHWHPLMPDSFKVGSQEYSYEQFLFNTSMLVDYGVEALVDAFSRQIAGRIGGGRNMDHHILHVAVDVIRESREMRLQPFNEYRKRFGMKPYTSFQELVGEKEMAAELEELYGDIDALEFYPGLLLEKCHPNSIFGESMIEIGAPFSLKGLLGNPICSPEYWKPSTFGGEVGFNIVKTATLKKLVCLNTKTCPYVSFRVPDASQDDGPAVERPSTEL

For `O=C(O)CC1=C/C(=C\c2cccc3cccnc23)c2ccc(F)cc21`, the result in experiment [1] was inactive. Moreover, in [2], the EC50 stood at 1500 nM.
Regarding `COc1ccc(/C=C2\C=C(CC(=O)O)c3cc(F)ccc32)cc1`, in [1], the result was inactive. Further, the EC50 in [2] amounted to 1300 nM.
For `O=C(O)CC1=C/C(=C\c2ccc3nccnc3c2)c2ccc(F)cc21`, in that order: “inactive” and greater than 10000 nM.
For `Cc1ccc(/C=C2\C=C(CC(=O)O)c3cc(F)ccc32)cc1`, the outcome in experiment [1] was inactive. The EC50 in experiment [2] was found to be 2400 nM.
For the compound `O=C(O)CC1=C/C(=C\c2ccc(Br)cc2)c2ccc(F)cc21`, the outcome in experiment [1] was inactive. Moreover, in experiment [2], the EC50 is 1100 nM.
Take `C#Cc1ccc(/C=C2\C=C(CC(=O)O)c3cc(F)ccc32)cc1`: the outcome in [1] was inactive. In experiment [2], the EC50 was 1100 nM.
For `O=C(O)CC1=C/C(=C\c2ccc3ccccc3c2)c2ccc(F)cc21`, in that order: “inactive” and 1200 nM.
Regarding `O=C(O)CC1=C/C(=C\c2ccc(SC(F)(F)F)cc2)c2ccc(F)cc21`, in experiment [1], the outcome was inactive. The EC50 in [2] came to 200 nM.
For `CC(C)(C)Oc1ccc(/C=C2\C=C(CC(=O)O)c3cc(F)ccc32)cc1`, the result in experiment [1] was inactive. In addition, the EC50 in experiment [2] was found to be 1900 nM.
Regarding `O=C(O)CC1=C/C(=C\c2ccc(-c3ccccc3)cc2)c2ccc(F)cc21`, in [1], the outcome was inactive. Also, the EC50 in [2] was found to be 100 nM.
Regarding `CSc1ccc(/C=C2/C(C)=C(CC(=O)O)c3cc(F)ccc32)cc1`, the outcome in experiment [1] was inactive.
For `O=C(O)CC1=C/C(=C\c2ccc(C(=O)O)cc2)c2ccc(F)cc21`, the result in experiment [1] was inactive. Besides, in experiment [2], the EC50 was greater than 10000 nM.
As to `[N-]=[N+]=NCc1ccc(/C=C2\C=C(CC(=O)O)c3cc(F)ccc32)cc1`, the outcome in experiment [1] was inactive. For the same compound, the EC50 in experiment [2] was 900 nM.
On to `O=C(O)CC1=C/C(=C\c2cccc3ccccc23)c2ccc(F)cc21`, for which the result (in experiment [3]; in [5]; in experiment [6]; in experiment [7]; in experiment [12]; in the experiment with 3T3-L1) was Active. The outcome in [1], in [4], in experiment [8], in [9] and in experiment [10] was inactive. The Activity result in [11] was “Dose-dependent effect”. Besides, the EC50 in experiment [2] is 100 nM.
Consider `O=C(O)CC1=C/C(=C\c2ccccc2)c2ccc(F)cc21`, for which the outcome in experiment [1] was inactive. Also, in experiment [2], the EC50 turned out to be 1700 nM.
For `CSc1ccc(/C=C2\C=C(CC(=O)O)c3cc(F)ccc32)cc1`, in that order: “inactive” and 700 nM.
On to `O=C(O)CC1=C/C(=C\c2ccc(-c3ccc(F)cc3F)cc2)c2ccc(F)cc21`, for which, in experiment [1], the result was inactive. In experiment [2], the EC50 is 100 nM.
As to `O=C(O)CC1=CCc2ccc(F)cc21`, in [1], the result was inactive. Further, the 50% effective concentration (EC50) in experiment [2] is greater than 10000 nM.
For `O=C(O)CC1=C/C(=C\c2ccc(F)c3ccccc23)c2ccc(F)cc21`, in that order: “inactive” and 100 nM.
Regarding `CS(=O)(=O)c1ccc(/C=C2\C=C(CC(=O)O)c3cc(F)ccc32)cc1`, the outcome in experiment [1] was inactive. Besides, in [2], the EC50 is greater than 10000 nM.
In the same order, the values of `O=C(O)CC1=C/C(=C\c2ccc(C(F)(F)F)cc2)c2ccc(F)cc21` are “inactive” and 2500 nM.
Take `CSc1ccc(-c2ccc(/C=C3\C=C(CC(=O)O)c4cc(F)ccc43)cc2)cc1`: the outcome in experiment [1] was inactive. In experiment [2], the EC50 stood at 1500 nM.
With `C[S+]([O-])c1ccc(/C=C2\C=C(CC(=O)O)c3cc(F)ccc32)cc1` (stereo unspecified), the outcome in [1] was inactive. The EC50 in experiment [2] is greater than 10000 nM.

The values are drawn from ChEMBL document CHEMBL1156567, “Sulindac derivatives that activate the peroxisome proliferator-activated receptor gamma but lack cyclooxygenase inhibition” (J Med Chem, 2008).
